Experimental data from ChEMBL document CHEMBL1135477, “Antifungal agents. 10. New derivatives of 1-[(aryl)[4-aryl-1H-pyrrol-3-yl]methyl]-1H-imidazole, synthesis, anti-candida activity, and quantitative structure-analysis relationship studies” (J Med Chem, 2002).
In brackets after ≈: the same amount, converted by molar mass.

Experiments:
Assay type in all cases: functional
Candida albicans [1] = test: In vitro antifungal activity against 40 strains of Candida albicans at pH 5.8; value ranges from 128 to >256
Method in brief: (§1)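 Broth serial-dilution MIC against 40 clinical C. albicans isolates from hospitalized patients, grown in Sabouraud broth at pH 7.2 or 5.8. Cells were pre-grown 18 h at 37 °C, inoculated at 10³/mL, and read at 24 h, 37 °C. Doubling dilutions ran 0.25–256 μg/mL from a DMSO/water solution. MIC was the lowest concentration with no visible growth against a DMSO/water blank.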

Candida [2] = test: Tested In vitro for antifungal activity against Candida species. at pH 7.2; (percent of resistant species at 256 ug/mL)
Method in brief: (§2)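 Broth serial-dilution test in Sabouraud broth at pH 7.2 or 5.8, against 3 fresh clinical non-albicans isolates (two C. glabrata, one C. krusei). Inocula were 10³/mL, pre-grown 18 h at 37 °C. Compound was twofold-diluted over 0.25–256 µg/mL and read at 24 h, 37 °C for visible growth.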

Candida [3] = test: Tested in vitro for antifungal activity against Candida species. at pH 5.8 (percent of resistant species at 256 ug/mL); method in brief: as §2
Candida albicans [4] = test: In vitro antifungal activity against 40 strains of Candida albicans at pH 5.8; method in brief: as §1
[5] = target: Lanosterol 14-alpha demethylase (Candida albicans (strain SC5314 / ATCC MYA-2876) (Yeast), UniProt P10613); test: Anticandida activity- (MIC90 compound) / (MIC90 bifonazole)
Candida albicans [6] = test: In vitro antifungal activity against 40 strains of Candida albicans at pH 5.8; (percent of resistant species at 256 ug/mL)
Method in brief: (§3)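 Broth serial-dilution test in Sabouraud broth at pH 7.2 or 5.8, against 40 fresh clinical C. albicans isolates from hospitalized patients. Inocula were 10³/mL, pre-grown 18 h at 37 °C in Sabouraud dextrose broth. Compound from a DMSO/water stock was twofold-diluted over 0.25–256 µg/mL. Visible growth was read at 24 h, 37 °C.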

Candida albicans [7] = test: In vitro antifungal activity against 40 strains of Candida albicans at pH 7.2; (percent of resistant species at 256 ug/mL); method in brief: as §3
Candida albicans [8] = test: In vitro antifungal activity against 40 strains of Candida albicans at pH 7.2; minimum inhibitory concentration ( range is from 32 to 128); method in brief: as §1
Candida [9] = test: Tested In vitro for antifungal activity against Candida species. at pH 7.2; value ranges from 256 to >256
Method in brief: (§4)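 Liquid serial-dilution MIC against 3 freshly isolated clinical Candida strains (two C. glabrata, one C. krusei) in Sabouraud broth at pH 7.2 or 5.8. Inoculum was 10³/mL after 18 h pre-culture at 37 °C, read at 24 h, 37 °C. Range was 0.25–256 μg/mL. Endpoint was no visible growth versus a DMSO/water blank.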

Candida [10] = test: Tested in vitro for antifungal activity against Candida species. at pH 5.8; value ranges from 256 to >256
Method in brief: (§5)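 Fresh clinical isolates (two C. glabrata, one C. krusei) were pre-grown 18 h at 37 °C in Sabouraud dextrose broth. Broth double-dilution was run in Sabouraud broth at pH 5.8 or 7.2 over 0.25–256 µg/mL from a DMSO/water stock, with 10³/mL inoculum.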

Candida [11] = test: Tested In vitro for antifungal activity against Candida species. at pH 7.2; method in brief: as §4
Candida [12] = test: Tested in vitro for antifungal activity against Candida species. at pH 5.8; method in brief: as §4
Candida albicans [13] = test: In vitro antifungal activity against 40 strains of Candida albicans at pH 7.2; method in brief: as §1
Candida [14] = test: Tested in vitro for antifungal activity against Candida species. at pH 5.8; (percent of resistant species at 256 ug/mL); method in brief: as §2
Candida [15] = test: Tested in vitro for antifungal activity against Candida species. at pH 7.2; (percent of resistant species at 256 ug/mL); method in brief: as §2
Candida albicans [16] = test: In vitro antifungal activity against 40 strains of Candida albicans at pH 7.2; minimum inhibitory concentration; value ranges from 128 to >256; method in brief: as §1
Candida [17] = test: Tested in vitro for antifungal activity against Candida species. at pH 7.2; method in brief: as §5
Candida albicans [18] = test: In vitro antifungal activity against 40 strains of Candida albicans at pH 5.8; value ranges from 128 to >256.; method in brief: as §1
Candida albicans [19] = test: In vitro antifungal activity against 40 strains of Candida albicans at pH 7.2; minimum inhibitory concentration value ranges from 128 to >256; method in brief: as §1
Candida [20] = test: Tested in vitro for antifungal activity at pH 5.8; range is >250
Method in brief: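 Serial two-fold broth dilution was run in Sabouraud broth at pH 5.8 over 0.25–256 µg/mL, against clinical Candida isolates (40 C. albicans; 2 C. glabrata plus 1 C. krusei). Inoculum was 10³/mL after 18 h pre-culture at 37 °C. No visible growth versus a DMSO/water blank was read at 24 h, 37 °C; the range spans per-strain MICs.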

Candida albicans [21] = test: In vitro antifungal activity against 40 strains of Candida albicans at pH 5.8; (range is from 2 to 128); method in brief: as §1
Candida albicans [22] = test: In vitro antifungal activity against 40 strains of Candida albicans at pH 7.2; minimum inhibitory concentration (range is from 2 to 256); method in brief: as §1
Candida [23] = test: Tested In vitro for antifungal activity against Candida species. at pH 7.2; (range is from 8 to 128); method in brief: as §4
Candida [24] = test: Tested in vitro for antifungal activity against Candida species. at pH 5.8 (range is from 16 to 256); method in brief: as §4

Chain of Lanosterol 14-alpha demethylase (P10613 whole entry): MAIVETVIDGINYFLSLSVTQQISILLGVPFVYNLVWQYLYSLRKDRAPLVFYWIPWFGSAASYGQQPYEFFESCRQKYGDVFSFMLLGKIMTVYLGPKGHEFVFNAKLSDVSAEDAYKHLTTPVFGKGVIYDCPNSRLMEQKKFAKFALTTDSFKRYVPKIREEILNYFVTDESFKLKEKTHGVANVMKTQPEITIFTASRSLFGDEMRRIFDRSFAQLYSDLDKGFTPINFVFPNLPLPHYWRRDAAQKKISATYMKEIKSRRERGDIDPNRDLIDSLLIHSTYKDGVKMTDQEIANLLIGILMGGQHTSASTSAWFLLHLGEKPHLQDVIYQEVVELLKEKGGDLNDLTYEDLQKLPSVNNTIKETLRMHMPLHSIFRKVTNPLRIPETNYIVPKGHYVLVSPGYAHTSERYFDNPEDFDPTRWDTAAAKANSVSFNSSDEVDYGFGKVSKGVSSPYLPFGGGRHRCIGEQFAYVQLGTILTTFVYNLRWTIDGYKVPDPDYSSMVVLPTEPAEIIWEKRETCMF

Structure (SMILES): Nc1ccc(-c2c[nH]cc2[C@@H](c2ccc(Cl)cc2Cl)n2ccnc2)cc1
- Range (Candida albicans [1]): >128 µg/mL
- Resistance (Candida [2]): 67%
- Resistance (Candida [3]): 67%
- MIC (Candida albicans [4]): 219 µg/mL (≈ 572 µM)
- MIC50 (Candida albicans [4]): > 256 µg/mL
- MIC90 (Candida albicans [4]): > 256 µg/mL
- Ratio [5]: 52
- Resistance (Candida albicans [6]): 80%
- Resistance (Candida albicans [7]): 54%
- Range (Candida albicans [8]): 128 µg/mL
- Range (Candida [9]): >256 µg/mL
- Range (Candida [10]): >256 µg/mL
- MIC (Candida [11]): 256 µg/mL (≈ 668 µM)
- MIC50 (Candida [11]): > 256 µg/mL
- MIC90 (Candida [11]): > 256 µg/mL
- MIC (Candida [12]): 256 µg/mL (≈ 668 µM)
- MIC50 (Candida [12]): > 256 µg/mL
- MIC90 (Candida [12]): > 256 µg/mL
- MIC (Candida albicans [13]): 85 µg/mL (≈ 222 µM)
- MIC50 (Candida albicans [13]): > 256 µg/mL
- MIC90 (Candida albicans [13]): > 256 µg/mL

Structure (SMILES): Clc1ccc(-c2c[nH]cc2[C@@H](c2ccc(Cl)cc2Cl)n2cnnc2)cc1
- Range (Candida albicans [1]): >256 µg/mL
- Resistance (Candida [14]): 100%
- Resistance (Candida [15]): 100%
- MIC (Candida albicans [4]): 128 µg/mL (≈ 317 µM)
- MIC50 (Candida albicans [4]): > 256 µg/mL
- MIC90 (Candida albicans [4]): > 256 µg/mL
- Ratio [5]: 49
- Resistance (Candida albicans [6]): 94%
- Resistance (Candida albicans [7]): 77%
- Range (Candida albicans [16]): >256 µg/mL
- MIC50 (Candida [12]): > 256 µg/mL
- MIC90 (Candida [12]): > 256 µg/mL
- Range (Candida [12]): >256 µg/mL
- MIC50 (Candida [17]): > 256 µg/mL
- MIC90 (Candida [17]): > 256 µg/mL
- Range (Candida [17]): >256 µg/mL
- MIC (Candida albicans [13]): 165 µg/mL (≈ 408 µM)
- MIC50 (Candida albicans [13]): > 256 µg/mL
- MIC90 (Candida albicans [13]): > 256 µg/mL

Structure (SMILES): Clc1ccc(-c2c[nH]cc2[C@@H](c2ccc(Cl)cc2Cl)n2cncn2)cc1
- Range (Candida albicans [18]): >256 µg/mL
- Resistance (Candida [14]): 100%
- Resistance (Candida [15]): 100%
- MIC (Candida albicans [4]): 209 µg/mL (≈ 519 µM)
- MIC50 (Candida albicans [4]): > 256 µg/mL
- MIC90 (Candida albicans [4]): > 256 µg/mL
- Ratio [5]: 49
- Resistance (Candida albicans [6]): 68%
- Resistance (Candida albicans [7]): 97%
- Range (Candida albicans [19]): >256 µg/mL
- Range (Candida [20]): >256 µg/mL
- MIC50 (Candida [12]): > 256 µg/mL
- MIC90 (Candida [12]): > 256 µg/mL
- MIC50 (Candida [17]): > 256 µg/mL
- MIC90 (Candida [17]): > 256 µg/mL
- Range (Candida [17]): >256 µg/mL
- MIC (Candida albicans [13]): 128 µg/mL (≈ 317 µM)
- MIC50 (Candida albicans [13]): > 256 µg/mL
- MIC90 (Candida albicans [13]): > 256 µg/mL

Structure (SMILES): O=[N+]([O-])c1ccc(-c2c[nH]cc2[C@@H](c2ccc(Cl)cc2Cl)n2ccnc2)cc1
- Range (Candida albicans [21]): 128 µg/mL
- Resistance (Candida [2]): 0%
- Resistance (Candida [3]): 0%
- MIC (Candida albicans [4]): 15 µg/mL (≈ 36.4 µM)
- MIC50 (Candida albicans [4]): 8 µg/mL (≈ 19.4 µM)
- MIC90 (Candida albicans [4]): 8 µg/mL (≈ 19.4 µM)
- Ratio [5]: 1.5
- Resistance (Candida albicans [6]): 0%
- Resistance (Candida albicans [7]): 0%
- Range (Candida albicans [22]): 256 µg/mL
- Range (Candida [23]): 128 µg/mL
- Range (Candida [24]): 256 µg/mL
- MIC (Candida [11]): 56 µg/mL (≈ 136 µM)
- MIC50 (Candida [11]): 32 µg/mL (≈ 77.4 µM)
- MIC90 (Candida [11]): 128 µg/mL (≈ 310 µM)
- MIC (Candida [12]): 133 µg/mL (≈ 323 µM)
- MIC50 (Candida [12]): 128 µg/mL (≈ 310 µM)
- MIC90 (Candida [12]): 256 µg/mL (≈ 619 µM)
- MIC (Candida albicans [13]): 14.7 µg/mL (≈ 35.6 µM)
- MIC50 (Candida albicans [13]): 8 µg/mL (≈ 19.4 µM)
- MIC90 (Candida albicans [13]): 8 µg/mL (≈ 19.4 µM)
